According to ChEMBL document CHEMBL4689842, “EUbOPEN Chemogenomics Library wave 1” (2021):

System: U2OS
Experiment: Multiplex assay against U2OS
Assay type: toxicity, cell-based
Conditions: human
How it was run: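 Four dyes were applied at seeding to live cells: Hoechst33342, BioTracker Green Microtubule Cytoskeleton Dye, MitoTracker Red and Annexin V Alexa Fluor 680. Imaging after compound addition used a CQ1 microscope at 37°C and 5% CO2. CellPathfinder machine-learning gating then sorted cells into Hoechst high-intensity objects or normal cells, normal cells into healthy, pyknosed or fragmented nuclei, and pyknosed cells into mitotic or apoptotic, with tubulin, mitochondrial-mass and membrane-permeability phenotypes given as per cents of healthy-nucleus cells.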

[1] = 12 h, 1 µM, compound concentration 1 uM, replicate 1
[2] = 12 h, 1 µM, compound concentration 1 uM, replicate 2
[3] = 12 h, 10 µM, compound concentration 10 uM, replicate 1
[4] = 12 h, 10 µM, compound concentration 10 uM, replicate 2
[5] = 24 h, 1 µM, compound concentration 1 uM, replicate 1
[6] = 24 h, 1 µM, compound concentration 1 uM, replicate 2
[7] = 24 h, 10 µM, compound concentration 10 uM, replicate 1
[8] = 24 h, 10 µM, compound concentration 10 uM, replicate 2
[9] = 48 h, 1 µM, compound concentration 1 uM, replicate 1
[10] = 48 h, 1 µM, compound concentration 1 uM, replicate 2
[11] = 48 h, 10 µM, compound concentration 10 uM, replicate 1
[12] = 48 h, 10 µM, compound concentration 10 uM, replicate 2

Structure (SMILES): COc1cc2ncnc(Nc3ccc(F)c(Cl)c3)c2cc1NC(=O)/C=C/CN1CCCCC1 [DACOMITINIB ANHYDROUS]
- Population Apoptotic (%) [1]: 5%
- Population Fragmented Nuclei (%) [1]: 6%
- Population Healthy Nuclei (%) [1]: 84%
- Population Hoechst High Intensity Objects (%) [1]: 6%
- Population Membrane Permeable-Phenotype (%) [1]: 72%
- Population Mitochondria Different-Phenotype (%) [1]: 3%
- Population Mitotic Cells (%) [1]: 94%
- Population Normal (%) [1]: 93%
- Population Pyknosed Nuclei (%) [1]: 8%
- Population Tubulin-Different-Phenotype (%) [1]: 45%
- Total Cell Count [1]: 197
- Population Apoptotic (%) [2]: 60%
- Population Fragmented Nuclei (%) [2]: 11%
- Population Hoechst High Intensity Objects (%) [2]: 8%
- Population Membrane Permeable-Phenotype (%) [2]: 24%
- Population Mitochondria Different-Phenotype (%) [2]: 32%
- Population Mitotic Cells (%) [2]: 40%
- Population Normal (%) [2]: 91%
- Population Pyknosed Nuclei (%) [2]: 4%
- Population Tubulin-Different-Phenotype (%) [2]: 69%
- Total Cell Count [2]: 127
- Population Apoptotic (%) [3]: 0%
- Population Fragmented Nuclei (%) [3]: 3%
- Population Healthy Nuclei (%) [3]: 92%
- Population Hoechst High Intensity Objects (%) [3]: 3%
- Population Membrane Permeable-Phenotype (%) [3]: 31%
- Population Mitochondria Different-Phenotype (%) [3]: 7%
- Population Mitotic Cells (%) [3]: 100%
- Population Normal (%) [3]: 96%
- Population Pyknosed Nuclei (%) [3]: 4%
- Population Tubulin-Different-Phenotype (%) [3]: 15%
- Total Cell Count [3]: 182
- Population Fragmented Nuclei (%) [4]: 14%
- Population Healthy Nuclei (%) [4]: 82%
- Population Hoechst High Intensity Objects (%) [4]: 10%
- Population Membrane Permeable-Phenotype (%) [4]: 10%
- Population Mitochondria Different-Phenotype (%) [4]: 17%
- Population Normal (%) [4]: 89%
- Population Pyknosed Nuclei (%) [4]: 2%
- Population Tubulin-Different-Phenotype (%) [4]: 18%
- Total Cell Count [4]: 118
- Population Apoptotic (%) [5]: 46%
- Population Fragmented Nuclei (%) [5]: 9%
- Population Healthy Nuclei (%) [5]: 81%
- Population Hoechst High Intensity Objects (%) [5]: 5%
- Population Membrane Permeable-Phenotype (%) [5]: 65%
- Population Mitochondria Different-Phenotype (%) [5]: 5%
- Population Mitotic Cells (%) [5]: 53%
- Population Normal (%) [5]: 94%
- Population Pyknosed Nuclei (%) [5]: 9%
- Population Tubulin-Different-Phenotype (%) [5]: 39%
- Total Cell Count [5]: 262
- Population Apoptotic (%) [6]: 75%
- Population Fragmented Nuclei (%) [6]: 14%
- Population Healthy Nuclei (%) [6]: 78%
- Population Membrane Permeable-Phenotype (%) [6]: 11%
- Population Mitochondria Different-Phenotype (%) [6]: 50%
- Population Mitotic Cells (%) [6]: 25%
- Population Pyknosed Nuclei (%) [6]: 7%
- Population Tubulin-Different-Phenotype (%) [6]: 58%
- Total Cell Count [6]: 158
- Population Apoptotic (%) [7]: 40%
- Population Fragmented Nuclei (%) [7]: 5%
- Population Healthy Nuclei (%) [7]: 86%
- Population Hoechst High Intensity Objects (%) [7]: 2%
- Population Membrane Permeable-Phenotype (%) [7]: 15%
- Population Mitochondria Different-Phenotype (%) [7]: 10%
- Population Mitotic Cells (%) [7]: 59%
- Population Normal (%) [7]: 97%
- Population Pyknosed Nuclei (%) [7]: 8%
- Population Tubulin-Different-Phenotype (%) [7]: 14%
- Total Cell Count [7]: 184
- Population Apoptotic (%) [8]: 50%
- Population Fragmented Nuclei (%) [8]: 6%
- Population Healthy Nuclei (%) [8]: 87%
- Population Hoechst High Intensity Objects (%) [8]: 9%
- Population Membrane Permeable-Phenotype (%) [8]: 18%
- Population Mitochondria Different-Phenotype (%) [8]: 24%
- Population Mitotic Cells (%) [8]: 50%
- Population Normal (%) [8]: 90%
- Population Pyknosed Nuclei (%) [8]: 5%
- Population Tubulin-Different-Phenotype (%) [8]: 22%
- Total Cell Count [8]: 114

Structure (SMILES): C=C1/C(=C\C=C2/CCC[C@]3(C)[C@@H]([C@H](C)/C=C/[C@H](C)C(C)C)CC[C@@H]23)C[C@@H](O)C[C@@H]1O [DOXERCALCIFEROL]
- Population Apoptotic (%) [1]: 38%
- Population Fragmented Nuclei (%) [1]: 9%
- Population Healthy Nuclei (%) [1]: 82%
- Population Hoechst High Intensity Objects (%) [1]: 6%
- Population Membrane Permeable-Phenotype (%) [1]: 5%
- Population Mitochondria Different-Phenotype (%) [1]: 11%
- Population Mitotic Cells (%) [1]: 61%
- Population Normal (%) [1]: 93%
- Population Pyknosed Nuclei (%) [1]: 8%
- Population Tubulin-Different-Phenotype (%) [1]: 17%
- Total Cell Count [1]: 2
- Population Apoptotic (%) [2]: 40%
- Population Fragmented Nuclei (%) [2]: 1%
- Population Healthy Nuclei (%) [2]: 90%
- Population Hoechst High Intensity Objects (%) [2]: 1%
- Population Mitochondria Different-Phenotype (%) [2]: 14%
- Population Mitotic Cells (%) [2]: 60%
- Population Normal (%) [2]: 98%
- Population Tubulin-Different-Phenotype (%) [2]: 9%
- Total Cell Count [2]: 111
- Population Apoptotic (%) [3]: 36%
- Population Fragmented Nuclei (%) [3]: 20%
- Population Healthy Nuclei (%) [3]: 60%
- Population Hoechst High Intensity Objects (%) [3]: 9%
- Population Membrane Permeable-Phenotype (%) [3]: 8%
- Population Mitochondria Different-Phenotype (%) [3]: 17%
- Population Mitotic Cells (%) [3]: 63%
- Population Normal (%) [3]: 90%
- Population Pyknosed Nuclei (%) [3]: 19%
- Population Tubulin-Different-Phenotype (%) [3]: 8%
- Total Cell Count [3]: 160
- Population Apoptotic (%) [4]: 0%
- Population Fragmented Nuclei (%) [4]: 27%
- Population Healthy Nuclei (%) [4]: 67%
- Population Hoechst High Intensity Objects (%) [4]: 6%
- Population Membrane Permeable-Phenotype (%) [4]: 2%
- Population Mitochondria Different-Phenotype (%) [4]: 21%
- Population Mitotic Cells (%) [4]: 100%
- Population Normal (%) [4]: 93%
- Population Pyknosed Nuclei (%) [4]: 5%
- Population Tubulin-Different-Phenotype (%) [4]: 13%
- Total Cell Count [4]: 61
- Population Apoptotic (%) [5]: 7%
- Population Fragmented Nuclei (%) [5]: 8%
- Population Healthy Nuclei (%) [5]: 84%
- Population Hoechst High Intensity Objects (%) [5]: 2%
- Population Membrane Permeable-Phenotype (%) [5]: 3%
- Population Mitochondria Different-Phenotype (%) [5]: 8%
- Population Mitotic Cells (%) [5]: 92%
- Population Normal (%) [5]: 97%
- Population Pyknosed Nuclei (%) [5]: 6%
- Population Tubulin-Different-Phenotype (%) [5]: 9%
- Total Cell Count [5]: 1
- Population Apoptotic (%) [6]: 42%
- Population Fragmented Nuclei (%) [6]: 5%
- Population Healthy Nuclei (%) [6]: 86%
- Population Hoechst High Intensity Objects (%) [6]: 4%
- Population Membrane Permeable-Phenotype (%) [6]: 4%
- Population Mitochondria Different-Phenotype (%) [6]: 7%
- Population Mitotic Cells (%) [6]: 57%
- Population Normal (%) [6]: 95%
- Population Pyknosed Nuclei (%) [6]: 8%
- Population Tubulin-Different-Phenotype (%) [6]: 14%
- Total Cell Count [6]: 157
- Population Apoptotic (%) [7]: 56%
- Population Fragmented Nuclei (%) [7]: 43%
- Population Healthy Nuclei (%) [7]: 18%
- Population Hoechst High Intensity Objects (%) [7]: 23%
- Population Membrane Permeable-Phenotype (%) [7]: 11%
- Population Mitochondria Different-Phenotype (%) [7]: 26%
- Population Mitotic Cells (%) [7]: 43%
- Population Normal (%) [7]: 76%
- Population Pyknosed Nuclei (%) [7]: 37%
- Population Tubulin-Different-Phenotype (%) [7]: 7%
- Total Cell Count [7]: 197
- Population Apoptotic (%) [8]: 33%
- Population Fragmented Nuclei (%) [8]: 25%
- Population Healthy Nuclei (%) [8]: 70%
- Population Hoechst High Intensity Objects (%) [8]: 3%
- Population Membrane Permeable-Phenotype (%) [8]: 1%
- Population Mitochondria Different-Phenotype (%) [8]: 16%
- Population Mitotic Cells (%) [8]: 66%
- Population Normal (%) [8]: 96%
- Population Pyknosed Nuclei (%) [8]: 4%
- Population Tubulin-Different-Phenotype (%) [8]: 13%
- Total Cell Count [8]: 83
- Population Apoptotic (%) [9]: 21%
- Population Fragmented Nuclei (%) [9]: 4%
- Population Healthy Nuclei (%) [9]: 89%
- Population Hoechst High Intensity Objects (%) [9]: 2%
- Population Membrane Permeable-Phenotype (%) [9]: 2%
- Population Mitochondria Different-Phenotype (%) [9]: 13%
- Population Mitotic Cells (%) [9]: 78%
- Population Normal (%) [9]: 97%
- Population Pyknosed Nuclei (%) [9]: 6%
- Population Tubulin-Different-Phenotype (%) [9]: 10%
- Total Cell Count [9]: 5
- Population Apoptotic (%) [10]: 42%
- Population Healthy Nuclei (%) [10]: 90%
- Population Hoechst High Intensity Objects (%) [10]: 1%
- Population Membrane Permeable-Phenotype (%) [10]: 0%
- Population Mitotic Cells (%) [10]: 57%
- Population Normal (%) [10]: 98%
- Population Pyknosed Nuclei (%) [10]: 5%
- Population Tubulin-Different-Phenotype (%) [10]: 11%
- Total Cell Count [10]: 235
- Population Apoptotic (%) [11]: 47%
- Population Fragmented Nuclei (%) [11]: 53%
- Population Healthy Nuclei (%) [11]: 16%
- Population Hoechst High Intensity Objects (%) [11]: 18%
- Population Membrane Permeable-Phenotype (%) [11]: 25%
- Population Mitochondria Different-Phenotype (%) [11]: 29%
- Population Mitotic Cells (%) [11]: 52%
- Population Normal (%) [11]: 81%
- Population Pyknosed Nuclei (%) [11]: 30%
- Population Tubulin-Different-Phenotype (%) [11]: 25%
- Total Cell Count [11]: 316
- Population Apoptotic (%) [12]: 22%
- Population Fragmented Nuclei (%) [12]: 12%
- Population Healthy Nuclei (%) [12]: 79%
- Population Hoechst High Intensity Objects (%) [12]: 3%
- Population Membrane Permeable-Phenotype (%) [12]: 2%
- Population Mitochondria Different-Phenotype (%) [12]: 22%
- Population Mitotic Cells (%) [12]: 77%
- Population Normal (%) [12]: 96%
- Population Pyknosed Nuclei (%) [12]: 8%
- Population Tubulin-Different-Phenotype (%) [12]: 28%
- Total Cell Count [12]: 127
